# Assay outcomes deposited in PubChem BioAssay by Broad Institute.
# Sampled rows, rich in hits. Any-hit rate of the full collection: about 2.3%.
# C2C12 statin = suppressors of simvastatin-induced myotoxicity in C2C12 myotubes. ATP luminescence, 48 h; scaled: DMSO 0, geranylgeraniol control 100. rescue of ATP level, % at 7.49 µM. 330,000 tested, 0.78% active. AID 602340;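 active = mean ATP rescue above about 67%, or every replicate alone reaching that limit, limit read from the data, passing the limit was not always enough; inconclusive = no clear call, values can overlap the other calls; inactive = mean under the limit and some replicate under it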;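 note: myotubes were challenged with 10 µM simvastatin during compound exposure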
# PDI inh = blocks human protein disulfide isomerase activity; P07237; PDI insulin aggregation turbidity, A650, 90 min; inhibition, % at 10 µM; 350,000 tested, 0.052% active; AID 588391;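 active = mean inhibition across replicates of 30% or more, whatever share of single replicates reach that level; inconclusive = mean inhibition below 30% while every single replicate reaches 30%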
# Cneo AK release = Cryptococcus neoformans lysis via adenylate kinase release. AID 651654. lysis activity, % at 15 µM. 360,000 tested, 0.2% active. C. neoformans lysis, adenylate kinase release luminescence, 4 h; normalised: neutral wells 0, clomiphene wells 100;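 active = mean lysis activity across replicates of at least 80%, whatever share of replicates individually reach that level; inactive = mean lysis activity below 80%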
#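 Signal: Adenylate kinase release luminescence | Assay system: Log-phase Cryptococcus neoformans yeast cells | Input: Cells at 5 × 10^6 per mL | Buffer or medium: Fresh YPD growth medium | Compound: Single dose | Schedule: Static 4 h at 37 °C with compound, 1 h detection | Controls: Clomiphene | Read-out: Luminescence rise reflecting yeast cell lysis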
# ERp5 block = ERp5 (human) disulfide isomerase inhibition; Q15084; ERp5 insulin aggregation, absorbance 650 nm, 90 min; inhibition, % at 9.99 µM; 350,000 tested, 0.05% active;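 active = mean replicate inhibition above about 25%, with every replicate also reaching it, limit read from the data, passing the limit was not always enough; inconclusive = only one of those two criteria met; inactive = neither criterion met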
# Target sequence (Q15084 whole entry, looked up): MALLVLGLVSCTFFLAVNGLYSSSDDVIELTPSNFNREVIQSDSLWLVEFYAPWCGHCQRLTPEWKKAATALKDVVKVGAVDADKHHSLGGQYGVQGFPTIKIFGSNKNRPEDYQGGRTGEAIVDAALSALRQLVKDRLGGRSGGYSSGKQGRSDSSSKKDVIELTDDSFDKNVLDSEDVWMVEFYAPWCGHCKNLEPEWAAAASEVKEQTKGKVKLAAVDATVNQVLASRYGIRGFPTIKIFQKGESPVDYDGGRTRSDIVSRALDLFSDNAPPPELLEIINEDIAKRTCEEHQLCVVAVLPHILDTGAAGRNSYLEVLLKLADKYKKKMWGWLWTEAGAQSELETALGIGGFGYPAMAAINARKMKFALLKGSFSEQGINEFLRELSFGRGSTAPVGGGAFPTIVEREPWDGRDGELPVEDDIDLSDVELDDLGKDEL
# F508del corr = CFTR F508del correction in bronchial cells; activity (quench increase), % at 7.58 µM; CFBE cells, YFP halide quenching; stimulated with forskolin plus potentiator P3; % fluorescence drop versus neutral controls; 350,000 tested, 0.36% active;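 active = mean added fluorescence quench of at least 8% versus neutral control, with both replicates also reaching 8%; inconclusive = only one of the mean or replicate conditions met; inactive = mean below 8% and not both replicates reaching 8%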;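 note: cells transiently co-express mutant CFTR-F508del with the halide-sensitive YFP; corrector assay measuring rescue of mutant channel to the surface after 24 h compound exposure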
# DENV2 CPE = inhibitors of DENV2 cytopathic effect; DENV2-infected cells, cytopathic effect rescue, plate reader; 350,000 tested, 1.7% active; CPE inhibition, % at 9.99 µM; in the data active = CPE inhibition above about 20%, passing the limit was not always enough; inconclusive = no clear call, values can overlap the other calls; tested in BHK-21 cells;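 note: 0% = median of neutral control wells and 100% = median of positive control wells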
# An asterisk follows results filed as active; u = inconclusive; x = no result shown.
SMILES,C2C12 statin,PDI inh,Cneo AK release,ERp5 block,F508del corr,DENV2 CPE
C#CCN(C[C@@H]1[C@@H](OC(=O)Nc2cccs2)[C@@H](OC(=O)Nc2cccs2)C[C@H](C(=O)OC)[C@@H]1C(=O)OC)S(=O)(=O)c1ccc(C)cc1,x,x,x,1.7,-3.4,19.5
C[C@H](CO)N1C[C@H](C)[C@H](CN(C)Cc2ccc(C(=O)O)cc2)Oc2ccc(NC(=O)Nc3ccc(C(F)(F)F)cc3)cc2CC1=O,26.6,x,-4.0,-3.6,-0.6,-3.8
CCOC(=O)c1sc(=S)n(-c2ccc(Cl)cc2)c1SC,104.9*,-1.8,-0.9,x,x,x
COc1ccccc1NC(=O)N1CCCCN2[C@H](CO)[C@H](c3ccc(-c4cccc(C)c4)cc3)[C@@H]2C1,x,x,-1.3,3.6,-1.4,21.5*
O=C(NCCO)c1cccc2c1-c1ccccc1C2=O,x,-8.6,x,1.2,1.4,-4.8
Cc1nc(N)[nH]c(=O)c1CCCNS(=O)(=O)c1ccc([N+](=O)[O-])cc1,-1.3,2.0,7.0,-2.2,8.1*,4.3
Cc1ccc(S(=O)(=O)N(C)C[C@@H]2Oc3c(NC(=O)C4CCOCC4)cccc3C(=O)N([C@@H](C)CO)C[C@H]2C)cc1,20.0,x,-0.3,16.4,-3.1,-1.8
Cc1ccc(-c2nnc(N3CCN(C(=O)CN4CCOCC4)CC3)c3ccccc23)cc1,-7.2,-10.3,-0.3,x,x,x
COc1cccc(-c2ccc3c(c2)[C@@H]2[C@@H](CCN2S(=O)(=O)c2cn(C)cn2)[C@@H](CO)N3)c1,-69.7,x,-8.7,7.8,0.0,35.1*
O=C(Nc1ccccc1)c1nc[nH]c1C(=O)NCCCCNC(=O)c1[nH]cnc1C(=O)Nc1ccccc1,-56.6,-3.7,-0.4,-4.2,-0.3,-3.7
O=C(C1CCCC1)N1CC[C@@H]2[C@H](CO)Nc3ccc(C#Cc4ccc(F)cc4)cc3[C@@H]21,x,x,x,-0.2,4.4,5.5
Cc1oc(-c2ccc(Cl)cc2)nc1CS(=O)CC(=O)NC1CCCCC1 (stereo not drawn),21.6,2.2,-0.2,-0.5,-3.7,-5.0
O=C(NCCN1CCCC1)C1CCC(=O)N(CCCN2CCOCC2)C1 (stereo not drawn),0.6,-7.1,-2.4,16.4,0.7,35.2*
C[C@@H]1CN([C@H](C)CO)C(=O)c2cc(NC(=O)Cn3cnnn3)ccc2O[C@@H]1CN(C)Cc1ccc(C(=O)Nc2ccccc2N)cc1,105.2*,x,4.1,-5.3,-1.3,16.9
C/C=C\C(=O)Nc1cccc(C2=NOC3(C2)C[C@@H](C(N)=O)N(C(=O)c2ccc(OC)cc2)C3)c1 (stereo partly drawn),x,x,x,-0.1,-0.3,22.1*
C[C@H]1CN([C@@H](C)CO)S(=O)(=O)c2ccc(-c3ccccc3)cc2O[C@H]1CN(C)S(=O)(=O)c1ccccc1F,-58.8,x,-5.5,-0.8,0.1,-6.9
C[C@H]1CN([C@@H](C)CO)S(=O)(=O)c2ccc(C#Cc3cccnc3)cc2O[C@H]1CN(C)C,18.5,x,-3.2,4.4,-0.7,9.8
C/C=C/C(=O)OCC(=O)NC(=O)NC(C)C,100.8*,-1.8,-2.0,x,x,x
C[C@H](CO)N1C[C@H](C)[C@@H](CN(C)C(=O)Nc2cccc3ccccc23)Oc2ccc(NC(=O)Cc3cn(C)c4ccccc34)cc2CC1=O,34.0,x,-2.2,-6.9,-4.3,8.7
CO[C@@H]1CN(C)C(=O)c2cc(NC(=O)CC(F)(F)F)ccc2OC[C@H](C)N(CC2CC2)C[C@@H]1C,x,x,x,3.3,-3.8,-1.9
CCCOc1ccc(C(=O)C(CN2CCOCC2)c2ccccc2)cc1 (stereo not drawn),78.5*,-2.4,-2.1,x,x,x
Cc1noc(C)c1S(=O)(=O)N(C)C[C@@H]1OCCCC[C@@H](C)Oc2ccc(NC(=O)NC3CCCCC3)cc2C(=O)N([C@H](C)CO)C[C@H]1C,x,x,3.5,2.0,0.4,u
CCC(=O)N1CCC2(CC1)CN(S(=O)(=O)c1ccccc1)[C@@H](CO)c1[nH]c3cc(OC)ccc3c12,x,x,x,1.3,1.7,27.9*
COCC(=O)Nc1ccc2c(c1)OC[C@H](C)N(C(C)=O)C[C@H](C)[C@@H](OC)CN(C)C2=O,x,x,x,-9.5,0.0,-10.7
O=C(COc1ccc(CO)cc1Cl)Nc1ccc(F)cc1,17.7,1.7,-3.1,x,x,x
SMILES,C2C12 statin,PDI inh,Cneo AK release,ERp5 block,F508del corr,DENV2 CPE
C[C@@H]1CN([C@@H](C)CO)C(=O)c2cc(NC(=O)Nc3cccc4ccccc34)ccc2O[C@@H](C)CCCCO[C@@H]1CN(C)C(=O)C1CCCCC1,x,x,-5.4,-0.9,1.1,2.0
C[C@]12CC[C@@H]3c4ccc(OS(=O)(=O)O)cc4CC[C@H]3[C@@H]1CCC2=O,2.1,5.4,1.8,3.9,-6.3,7.3
O=S(=O)(c1cccc(Br)c1)N1CCN(C(=S)NCC2CCCO2)CC1 (stereo not drawn),x,0.2,x,-1.6,0.1,67.7*
CO[C@H]1CN(C)C(=O)c2cc(NC(C)=O)ccc2OC[C@H](C)N(C(=O)CC2CC2)C[C@H]1C,2.0,x,0.1,1.9,-1.8,0.8
CCCN1C[C@H](C)[C@H](OC)CN(C)C(=O)c2ccc(NC(=O)Nc3cccc(F)c3)cc2OC[C@H]1C,x,x,x,-0.2,-0.4,24.6*
COc1cccc(CN(C)C(=O)CN2C(=O)NC3(CCCc4ccccc43)C2=O)c1 (stereo not drawn),5.2,18.5,-1.4,1.4,0.6,73.4*
C/C=C/c1ccc([C@@H]2[C@@H](CO)N(C(C)=O)[C@@H]2CNC(=O)c2ccccc2)cc1,15.0,x,-5.7,6.8,0.4,10.6
O=C(C[C@H]1CC[C@H]2[C@@H](COC[C@@H](O)CN2C(=O)c2ccc(F)cc2)O1)N1CCOCC1,2.4,x,105.0*,-0.5,0.4,-2.7
Cc1ccc(NC(=O)c2ccc(-n3cncn3)c([N+](=O)[O-])c2)cc1,x,7.6,x,x,x,x
Nc1ccc2c3c(cccc13)-c1ccccc1-2,125.9*,-6.9,4.4,-9.5,-0.7,-4.3
